Assay results from ChEMBL document CHEMBL3352507, “Preparation and antimalarial activity of a novel class of carbohydrate-derived, fused thiochromans” (Eur J Med Chem, 2014).

Tests used:
Plasmodium falciparum [1] = test: Antimalarial activity against Plasmodium falciparum 3D7 after 48 hrs by parasite lactate dehydrogenase assay; type: functional, organism-based; details: 3D7, 48 h
Outline: (§1)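 Parasite survival read by parasite lactate dehydrogenase (pLDH) assay. Single-concentration prescreen at […]; compounds with 0–15% survival were taken to dose–response. Ten three-fold serial dilutions in triplicate, incubated 48 h in a gassed airtight box, developed with NBT/PES. IC50 from sigmoidal curve of % survival relative to control against log concentration.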

Plasmodium falciparum [2] = test: Antimalarial activity against Plasmodium falciparum FCR3 after 48 hrs by parasite lactate dehydrogenase assay; type: functional, organism-based; details: FCR3, 48 h; outline: as §1
[3] = Cytotoxicity against human WI38 cells after 48 hrs by SRB assay; type: cell-based; details: WI-38, 48 h
Outline: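 WI-38 human fetal lung fibroblasts (passages 21–50) in EMEM with 10% FBS, 2 mM L-glutamine and gentamicin, at 37 °C and 5% CO2. Seeded at 10 000 cells/well, grown 24 h, then given compound in DMSO diluted in medium to 5 concentrations for 48 h. Cells were fixed with cold 50% TCA and stained with SRB, and dye was read at 540 nm. IC50 by non-linear regression against untreated controls.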

[4] = Cytotoxicity against human WI38 cells assessed as cell viability at 1 uM after 48 hrs by SRB assay; type: cell-based, WI-38; details: read-out: Activity
Outline: (§2)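 WI-38 fibroblasts (passages 21–50) were seeded at 10 000 cells/well for 24 h, then exposed for 48 h to compound dissolved in DMSO and diluted in medium. Viable cells were fixed with cold 50% trichloroacetic acid and stained with sulforhodamine B. Bound dye was extracted with 10 mM Tris base and read at 540 nm. Viability relative to drug-free cells.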

[5] = Cytotoxicity against human WI38 cells assessed as cell viability at 0.1 uM after 48 hrs by SRB assay; type: cell-based, WI-38; details: read-out: Activity; outline: as §2
[6] = Cytotoxicity against human WI38 cells assessed as cell viability at 100 uM after 48 hrs by SRB assay; type: cell-based, WI-38; details: read-out: Activity; outline: as §2
[7] = Cytotoxicity against human WI38 cells assessed as cell viability at 10 uM after 48 hrs by SRB assay; type: cell-based, WI-38; details: read-out: Activity; outline: as §2
[8] = Cytotoxicity against human WI38 cells assessed as cell viability at 0.01 uM after 48 hrs by SRB assay; type: cell-based, WI-38; details: read-out: Activity; outline: as §2

Structure (SMILES)	IC50 (Plasmodium falciparum [1]) [µM]	IC50 (Plasmodium falciparum [2]) [µM]	IC50 [3] [µM]	viability at 48 h, 1 µM [4] [%]	viability at 48 h, 0.1 µM [5] [%]	viability at 48 h, 100 µM [6] [%]	viability at 48 h, 10 µM [7] [%]	viability at 48 h, 0.01 µM [8] [%]
CC(C)(C)c1ccc2c(c1)[C@H]1O[C@H](COCc3ccccc3)[C@@H](OCc3ccccc3)[C@H](OCc3ccccc3)[C@H]1CS2	> 100	> 100	–	–	–	–	–	–
c1ccc(COC[C@H]2O[C@@H]3c4c(ccc5ccccc45)SC[C@@H]3[C@@H](OCc3ccccc3)[C@@H]2OCc2ccccc2)cc1	> 100	7.11	> 100	–	–	–	–	–
CC(=O)OC[C@H]1O[C@@H]2c3cc(C(C)(C)C)ccc3SC[C@@H]2[C@@H](OC(C)=O)[C@@H]1OC(C)=O	> 100	> 100	–	–	–	–	–	–
CC(C)(C)c1ccc2c(c1)[C@H]1O[C@H](CO)[C@@H](O)[C@H](O)[C@H]1CS2	> 100	> 100	–	–	–	–	–	–
[O-][S@@+]1C[C@@H]2[C@@H](OCc3ccccc3)[C@H](OCc3ccccc3)[C@@H](COCc3ccccc3)O[C@@H]2c2ccccc21	> 100	10.3	> 100	–	–	–	–	–
Cc1cccc2c1[S@@+]([O-])C[C@@H]1[C@@H](OCc3ccccc3)[C@H](OCc3ccccc3)[C@@H](COCc3ccccc3)O[C@H]21	4.13	2.76	> 100	99.2	99.5	67.1	84.7	102
[O-][S@@+]1C[C@@H]2[C@@H](OCc3ccccc3)[C@H](OCc3ccccc3)[C@@H](COCc3ccccc3)O[C@@H]2c2c1ccc1ccccc21	3.55	0.52	> 100	96	92.5	89	93.7	96
[O-][S@+]1C[C@@H]2[C@@H](OCc3ccccc3)[C@H](OCc3ccccc3)[C@@H](COCc3ccccc3)O[C@@H]2c2ccccc21	> 100	> 100	–	–	–	–	–	–
Cc1ccc2c(c1)[C@H]1O[C@H](COCc3ccccc3)[C@@H](OCc3ccccc3)[C@H](OCc3ccccc3)[C@H]1C[S@@+]2[O-]	2.57	2.91	> 100	100	101	70.3	92.6	101
COc1ccc2c(c1)[C@H]1O[C@H](COCc3ccccc3)[C@@H](OCc3ccccc3)[C@H](OCc3ccccc3)[C@H]1C[S@@+]2[O-]	2.21	2.07	8.76	97.2	98	27.2	55.4	97.4
CC(C)(C)c1ccc2c(c1)[C@H]1O[C@H](COCc3ccccc3)[C@@H](OCc3ccccc3)[C@H](OCc3ccccc3)[C@H]1C[S@@+]2[O-]	1.33	0.33	> 100	97.1	98.8	60.2	86.9	100
Cc1cccc2c1[S@+]([O-])C[C@@H]1[C@@H](OCc3ccccc3)[C@H](OCc3ccccc3)[C@@H](COCc3ccccc3)O[C@H]21	6.29	4.34	> 100	95.5	99.3	52.5	88.2	101
[O-][S@+]1C[C@@H]2[C@@H](OCc3ccccc3)[C@H](OCc3ccccc3)[C@@H](COCc3ccccc3)O[C@@H]2c2c1ccc1ccccc21	2.55	2.17	> 100	96.7	98.5	79.4	94.5	101
O=S1(=O)C[C@@H]2[C@@H](OCc3ccccc3)[C@H](OCc3ccccc3)[C@@H](COCc3ccccc3)O[C@@H]2c2ccccc21	> 100	3.95	> 100	97	97	67.8	92.4	97.8
Cc1ccc2c(c1)[C@H]1O[C@H](COCc3ccccc3)[C@@H](OCc3ccccc3)[C@H](OCc3ccccc3)[C@H]1CS2(=O)=O	2.32	1.93	> 100	94.6	95.7	68.5	91.7	99.5
COc1ccc2c(c1)[C@H]1O[C@H](COCc3ccccc3)[C@@H](OCc3ccccc3)[C@H](OCc3ccccc3)[C@H]1CS2(=O)=O	1.8	1.7	> 100	–	–	–	–	–
CC(C)(C)c1ccc2c(c1)[C@H]1O[C@H](COCc3ccccc3)[C@@H](OCc3ccccc3)[C@H](OCc3ccccc3)[C@H]1CS2(=O)=O	0.39	0.28	> 100	92.7	96.3	71.7	91	96.7
Cc1cccc2c1S(=O)(=O)C[C@@H]1[C@@H](OCc3ccccc3)[C@H](OCc3ccccc3)[C@@H](COCc3ccccc3)O[C@H]21	2.34	1.62	> 100	–	–	–	–	–
O=S1(=O)C[C@@H]2[C@@H](OCc3ccccc3)[C@H](OCc3ccccc3)[C@@H](COCc3ccccc3)O[C@@H]2c2c1ccc1ccccc21	2.09	3.83	> 100	–	–	–	–	–
CC(=O)OC[C@H]1O[C@@H]2c3cc(C(C)(C)C)ccc3S(=O)(=O)C[C@@H]2[C@@H](OC(C)=O)[C@@H]1OC(C)=O	> 100	> 100	–	–	–	–	–	–
CC(C)(C)c1ccc2c(c1)[C@H]1O[C@H](CO)[C@@H](O)[C@H](O)[C@H]1CS2(=O)=O	> 100	> 100	–	–	–	–	–	–
O=S1(=O)C[C@@H]2[C@@H](OCc3ccccc3)[C@H](OCc3ccccc3)[C@@H](COCc3ccccc3)O[C@H]2c2ccccc21	4.14	3.21	> 100	–	–	–	–	–
Cc1ccc2c(c1)[C@@H]1O[C@H](COCc3ccccc3)[C@@H](OCc3ccccc3)[C@H](OCc3ccccc3)[C@H]1CS2(=O)=O	2.34	1.69	> 100	–	–	–	–	–
COc1ccc2c(c1)[C@@H]1O[C@H](COCc3ccccc3)[C@@H](OCc3ccccc3)[C@H](OCc3ccccc3)[C@H]1CS2(=O)=O	2.5	1.95	> 100	–	–	–	–	–
CC(C)(C)c1ccc2c(c1)[C@@H]1O[C@H](COCc3ccccc3)[C@@H](OCc3ccccc3)[C@H](OCc3ccccc3)[C@H]1CS2(=O)=O	> 100	0.7	> 100	–	–	–	–	–
Cc1cccc2c1S(=O)(=O)C[C@@H]1[C@@H](OCc3ccccc3)[C@H](OCc3ccccc3)[C@@H](COCc3ccccc3)O[C@@H]21	3.4	2.14	> 100	–	–	–	–	–
O=S1(=O)C[C@@H]2[C@@H](OCc3ccccc3)[C@H](OCc3ccccc3)[C@@H](COCc3ccccc3)O[C@H]2c2c1ccc1ccccc21	> 100	> 100	–	–	–	–	–	–
